In experiment [1] the target is Beta-1 adrenergic receptor (Homo sapiens) (UniProt P08588). The experiment in a line: Displacement of [3H](-)CGP12177 from human recombinant beta 1 adrenergic receptor expressed in HEK293 cells at 10 uM. In kind it is cell-based. In general terms: Loss of bound radioactivity is the signal in a displacement assay; it reports binding, not function.
The test system of experiment [2] is Mus musculus. Put plainly: Anticonvulsant activity against maximal electroshock-induced seizures in CD1 mouse model at 20 mg/kg, po treated 30 mins before electroshock application. In kind it is functional, organism-based. Further details: dose 20 mg/kg. Summed up: (§1)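 Male CD-1 mice dosed po (10 mL/kg in 5% DMSO/95% of 0.5% HPMC/1% Tween 80) 30 min before corneal electroshock at 50 mA for 0.2 s, with 1% proparacaine in each eye. Latency to hindlimb extension recorded to 0.1 s. No extension within 6 s scored as protected (latency 6 s). Reported as protected/tested (8 per group), or EC50 derived from latency scores.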
Background: In the maximal electroshock model the usual endpoint is tonic extension of the hind limbs.

Experiment [3] deals with Rattus norvegicus. Put plainly: Antinociceptive activity in formalin-treated Sprague-Dawley rat model assessed as reduction in hind paw flinches at 34 mg/kg, po measured during 11 to 60 mins of phase 2 flinches. In kind it is functional. On the set-up: scale not given: the % may be the effect or the level left. Summed up: (§2)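 A small metal band was glued to the right hind paw of male Sprague-Dawley rats 1 h before testing. Compound given po in 0.5% methylcellulose 1 h before the test, then 50 μL of 2.5% formalin injected sc into the dorsal paw. Flinches counted electromagnetically for 60 min; phase II covers 11-60 min post-injection.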

Experiment [4] has as its target T1, Adenosine receptor A1 (Homo sapiens) (UniProt P30542).
T1 sequence (whole entry): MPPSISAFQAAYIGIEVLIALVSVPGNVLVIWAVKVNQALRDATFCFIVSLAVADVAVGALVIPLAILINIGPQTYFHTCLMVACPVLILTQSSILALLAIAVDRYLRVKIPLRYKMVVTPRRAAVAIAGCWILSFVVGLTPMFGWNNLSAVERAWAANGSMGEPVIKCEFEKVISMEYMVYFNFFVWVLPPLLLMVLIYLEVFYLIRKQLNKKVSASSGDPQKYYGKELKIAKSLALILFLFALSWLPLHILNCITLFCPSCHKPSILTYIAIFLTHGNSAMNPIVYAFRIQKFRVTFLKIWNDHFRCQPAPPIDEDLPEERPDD
The experiment in a line: Displacement of [3H]CCPA from human recombinant adenosine A1 receptor expressed in CHO cells at 10 uM. In kind it is cell-based.

Experiment [5] in a line: Binding affinity to Calcium channel diltiazem site at 10 uM by displacement assay.
Experiment [6] concerns the target Cannabinoid receptor 2 (Homo sapiens) (UniProt P34972). The experiment in a line: Displacement of [3H]WIN-55212-2 from human recombinant CB2 receptor expressed in CHO cells at 10 uM. Type of experiment: cell-based.
Experiment [7] concerns Rattus norvegicus. The experiment in a line: Antinociceptive activity in formalin-treated Sprague-Dawley rat model assessed as reduction in hind paw flinches at 10 mg/kg, po measured during 11 to 60 mins of phase 2 flinches. On the set-up: scale not given: the % may be the effect or the level left. Type of experiment: functional. A digest of the protocol:
as §2

For experiment [8], the system named is Rattus norvegicus. The experiment in a line: Analgesic activity in Sprague-Dawley rat assessed as reduction of spinal nerve ligation-induced allodynia score at 10 mg/kg, po. Type of experiment: functional. On the set-up: scale not given: the % may be the effect or the level left. Summed up: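 Male Sprague-Dawley rats; L5 spinal nerve tightly ligated with 4.0 silk distal to the DRG under halothane, then 2-3 weeks recovery. Dosed po in 0.5% methylcellulose. Von Frey tactile withdrawal thresholds measured on a wire mesh floor, top threshold 15 g. Baseline taken just before dosing; testing at 1 and 2 h post-dose.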

The target of experiment [9] is Cannabinoid receptor 1 (Homo sapiens) (UniProt P21554). The experiment in a line: Displacement of [3H]CP-55940 from human recombinant CB1 receptor expressed in CHO cells at 10 uM. In kind it is cell-based.
Cannabinoid receptor 1 (Homo sapiens), sequence (P21554 whole entry): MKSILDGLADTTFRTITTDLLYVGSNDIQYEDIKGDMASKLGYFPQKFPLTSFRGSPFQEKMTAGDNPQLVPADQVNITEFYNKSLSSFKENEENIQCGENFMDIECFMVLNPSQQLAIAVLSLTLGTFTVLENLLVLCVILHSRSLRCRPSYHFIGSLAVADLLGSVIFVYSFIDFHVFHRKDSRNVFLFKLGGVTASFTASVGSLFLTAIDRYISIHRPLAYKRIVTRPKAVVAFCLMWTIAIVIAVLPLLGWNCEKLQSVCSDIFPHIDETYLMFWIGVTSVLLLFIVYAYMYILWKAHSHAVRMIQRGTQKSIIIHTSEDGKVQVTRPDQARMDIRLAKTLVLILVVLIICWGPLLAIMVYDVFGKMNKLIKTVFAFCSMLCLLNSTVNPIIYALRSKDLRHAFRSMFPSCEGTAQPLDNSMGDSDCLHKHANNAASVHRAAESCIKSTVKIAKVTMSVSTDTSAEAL
Experiment [10] is described as follows: Binding affinity to sodium channel site 2 at 10 uM by displacement assay.
Experiment [11] concerns the target Mu-type opioid receptor (Homo sapiens) (UniProt P35372). Put plainly: Displacement of [3H]diprenorphine from human recombinant mu opioid receptor expressed in HEK293 cells at 10 uM. In kind it is cell-based.
A short description of experiment [12]: Binding affinity to voltage-dependent N-type calcium channel at 10 uM by displacement assay.
Experiment [13] deals with Delta-type opioid receptor (Homo sapiens) (UniProt P41143). The experiment in a line: Displacement of [3H]DADLE from human recombinant delta opioid receptor expressed in CHO cells at 10 uM. Type of experiment: cell-based.
Delta-type opioid receptor (Homo sapiens), sequence (P41143 whole entry): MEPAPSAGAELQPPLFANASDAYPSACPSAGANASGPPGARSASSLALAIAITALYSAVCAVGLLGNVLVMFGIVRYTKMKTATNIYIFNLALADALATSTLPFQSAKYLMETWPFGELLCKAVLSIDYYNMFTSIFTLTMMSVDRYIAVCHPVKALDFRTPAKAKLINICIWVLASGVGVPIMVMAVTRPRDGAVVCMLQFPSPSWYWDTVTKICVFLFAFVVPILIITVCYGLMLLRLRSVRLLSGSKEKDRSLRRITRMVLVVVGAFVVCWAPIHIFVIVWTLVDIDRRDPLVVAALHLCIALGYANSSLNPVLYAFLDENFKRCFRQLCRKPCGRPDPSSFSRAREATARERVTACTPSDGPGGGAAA
Experiment [14] is described as follows: Binding affinity to Calcium channel DHP site at 10 uM by displacement assay.
Experiment [15] deals with Kappa-type opioid receptor (Rattus norvegicus) (UniProt P34975). Put plainly: Displacement of [3H]U69593 from rat recombinant kappa opioid receptor expressed in CHO cells at 10 uM. In kind it is cell-based.
Kappa-type opioid receptor (Rattus norvegicus), sequence (P34975 whole entry): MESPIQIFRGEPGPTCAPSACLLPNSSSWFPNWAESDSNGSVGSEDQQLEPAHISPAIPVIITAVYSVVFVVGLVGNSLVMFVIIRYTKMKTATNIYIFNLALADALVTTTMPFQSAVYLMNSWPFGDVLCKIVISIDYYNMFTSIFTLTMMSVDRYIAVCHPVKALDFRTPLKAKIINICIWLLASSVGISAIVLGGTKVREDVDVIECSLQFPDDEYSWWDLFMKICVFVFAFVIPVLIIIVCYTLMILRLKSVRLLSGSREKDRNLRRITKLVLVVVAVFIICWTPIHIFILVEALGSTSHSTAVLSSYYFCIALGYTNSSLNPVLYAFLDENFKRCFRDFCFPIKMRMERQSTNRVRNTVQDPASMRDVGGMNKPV
In experiment [16] the test system is Rattus norvegicus. Put plainly: Analgesic activity in po dosed Sprague-Dawley rat assessed as reduction of spinal nerve ligation-induced allodynia score. In kind it is functional. A digest of the protocol: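 L5 spinal nerve tightly ligated distal to the DRG under halothane in male Sprague-Dawley rats, followed by 2-3 weeks of recovery. Von Frey withdrawal thresholds taken on a wire-mesh floor (top threshold 15 g), with baseline measured before dosing. Compound given po in 0.5% methylcellulose; testing at 1 and 2 h post-dose.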

The target of experiment [17] is Kappa-type opioid receptor (Rattus norvegicus) (UniProt P34975). Put plainly: Displacement of [3H]U69593 from rat recombinant kappa opioid receptor expressed in CHO cells at 30 uM. In kind it is cell-based.
In experiment [18] the test system is Rattus norvegicus. Put plainly: Antinociceptive activity in formalin-treated Sprague-Dawley rat model assessed as reduction in hind paw flinches at 17 mg/kg, po measured during 11 to 60 mins of phase 2 flinches. In kind it is functional. On the set-up: scale not given: the % may be the effect or the level left. Summed up:
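Male Sprague-Dawley rats dosed po in 0.5% methylcellulose 1 h before assay. A 0.5 g metal band was glued to the right hind paw 1 h beforehand. 2.5% formalin (50 μL) was injected sc into the dorsal right hind paw. An electromagnetic detector counted flinches for 60 min; phase II is 11-60 min post-injection.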

The subject of experiment [19] is Mus musculus. Put plainly: Anticonvulsant activity against maximal electroshock-induced seizures in CD1 mouse model at 10 mg/kg, po treated 30 mins before electroshock application. In kind it is functional, organism-based. Further details: dose 10 mg/kg. Summed up: as §1

Calls of active or inactive are those of the source.

From ChEMBL document CHEMBL1157731, “Novel KCNQ2/Q3 agonists as potential therapeutics for epilepsy and neuropathic pain” (J Med Chem, 2010) come the findings set out here.

Beta-1 adrenergic receptor (Homo sapiens), sequence (P08588 whole entry, looked up): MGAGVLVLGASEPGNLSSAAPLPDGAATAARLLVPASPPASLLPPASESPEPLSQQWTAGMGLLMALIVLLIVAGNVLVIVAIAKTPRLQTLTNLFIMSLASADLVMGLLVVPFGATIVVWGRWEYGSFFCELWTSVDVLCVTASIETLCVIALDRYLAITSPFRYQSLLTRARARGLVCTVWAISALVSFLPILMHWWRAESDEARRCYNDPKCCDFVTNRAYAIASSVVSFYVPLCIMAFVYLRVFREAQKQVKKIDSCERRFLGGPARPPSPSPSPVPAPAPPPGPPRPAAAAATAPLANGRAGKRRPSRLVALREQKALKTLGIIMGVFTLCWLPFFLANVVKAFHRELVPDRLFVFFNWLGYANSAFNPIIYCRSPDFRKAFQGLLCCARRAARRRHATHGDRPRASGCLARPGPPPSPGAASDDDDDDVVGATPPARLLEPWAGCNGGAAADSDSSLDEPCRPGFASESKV
Mu-type opioid receptor (Homo sapiens), sequence (P35372 whole entry): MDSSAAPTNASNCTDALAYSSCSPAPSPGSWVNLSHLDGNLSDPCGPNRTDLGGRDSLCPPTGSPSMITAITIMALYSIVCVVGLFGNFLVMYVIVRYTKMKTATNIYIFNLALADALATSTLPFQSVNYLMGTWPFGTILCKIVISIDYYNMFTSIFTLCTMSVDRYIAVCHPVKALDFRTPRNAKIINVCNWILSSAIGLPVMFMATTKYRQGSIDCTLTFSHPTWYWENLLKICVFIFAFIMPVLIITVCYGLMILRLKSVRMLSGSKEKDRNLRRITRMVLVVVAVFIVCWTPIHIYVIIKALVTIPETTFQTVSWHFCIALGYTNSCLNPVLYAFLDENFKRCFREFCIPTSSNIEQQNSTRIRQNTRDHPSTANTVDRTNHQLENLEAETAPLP
Cannabinoid receptor 2 (Homo sapiens), sequence (P34972 whole entry): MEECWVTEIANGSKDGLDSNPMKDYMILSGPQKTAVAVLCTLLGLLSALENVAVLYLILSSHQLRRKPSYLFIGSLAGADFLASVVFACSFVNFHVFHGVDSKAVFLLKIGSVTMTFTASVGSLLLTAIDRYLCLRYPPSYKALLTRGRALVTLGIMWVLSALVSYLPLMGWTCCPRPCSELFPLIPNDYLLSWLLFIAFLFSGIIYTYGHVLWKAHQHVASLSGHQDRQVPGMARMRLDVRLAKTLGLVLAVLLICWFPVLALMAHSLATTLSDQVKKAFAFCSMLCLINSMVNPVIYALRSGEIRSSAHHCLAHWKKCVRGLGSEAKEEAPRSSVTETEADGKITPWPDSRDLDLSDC

With `Cn1/c(=N/NC(=O)CC2CCCC2)sc2cc(OC(F)(F)F)ccc21`, the figures for the Activity (in [1]; with Rattus norvegicus [3]; in [4]) were 0%, 28% and 0%, respectively. Besides, in the experiment with Mus musculus [2], the outcome was Active.
On to `CC(C)OC(=O)N/N=c1\sc2cc(OC(F)(F)F)ccc2n1C`, for which the Activity amounted to 0% in [5]; 0% in experiment [6]; 47% in the experiment on Rattus norvegicus [7]; 100% with Rattus norvegicus [8]; 11% in experiment [1]; 19% in experiment [9]. The Activity in experiment [10] turned out to be 35%; in experiment [11], 0%; in experiment [12], 0%; in experiment [13] it was 10%; in experiment [14], 0%; in [15] it was 15%. The values for the Activity in experiment [4] and in experiment [17] were 11% and 0%, respectively. Moreover, the result in the experiment on Mus musculus [2] was Active. In addition, the median effective dose (ED50) – broadly, the dose at which the effect has come halfway, by size or by number of responders – in the experiment with Rattus norvegicus [16] came out at 16.2 mg/kg.
`Cn1/c(=N/NC(=O)CC(C)(C)C)sc2cc(OC(F)(F)F)ccc21`: the figures for the Activity (in the experiment with Rattus norvegicus [18]; in experiment [1]; in [4]) were 55%, 0% and 0%, respectively. In addition, in the experiment on Rattus norvegicus [16], the ED50 was determined as 20 mg/kg. Moreover, the result in the experiment on Mus musculus [19] was Active.
